Results taken from ChEMBL document CHEMBL4513216, “Probing the Open Global Health Chemical Diversity Library for Multistage-Active Starting Points for Next-Generation Antimalarials” (ACS Infect Dis, 2020).

Assay: Toxicity liver stage against HepG2, at 10uM
Assay type: cell-based
Design: test concentration 10 uM, cell line HepG2-A16-CD81EGFP
Conditions: human, HepG2-A16-CD81EGFP cells; read-out: INHIBITION
In short: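 Uninfected HepG2-A16-CD81EGFP cells, 3 × 10^3 per well, 1536-well, plated on prespotted compound at 10 μM final, parasite-free screening media added to match infected plates; puromycin 10 μM positive, DMSO 0.5% negative; run in parallel with 48 h PbLuc assay at 37 °C, 5% CO2; viability by CellTiter-Glo luminescence, normalized to controls.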

Row | SMILES | cytotoxicity at 10 µM
1 | O=C(CCCNC(=O)c1cnccn1)Nc1ncc[nH]1 | -41.9%
2 | CC(=O)Nc1ccc2c(c1)CN(C(=O)c1ccco1)CC2 | 6.17%
3 | O=C(Cc1ccccc1Cl)NCCN1CCC(c2cccs2)CC1 | 6.93%
4 | O=C(CN1C(=O)CCC1=O)NCc1nn(C2CCCC2)c2c1CCCC2 | 1.97%
5 | CCOc1cccc2c1OCC(=O)N(c1ccc3c(c1)OCCO3)C2 | 13.1%
6 | O=c1[nH]nc2c(N3CCOCC3)nccn12 | 9.73%
7 | Cc1ccc(C)c(Oc2cc(-n3nc(C)c(C#N)c3N)nc(C)n2)c1 | 69.5%
8 | CCS(=O)(=O)N1CCCc2ccc(NC(=O)Cc3ccc(F)cc3)cc21 | 18.6%
9 | CS(=O)(=O)N1Cc2ccccc2C2(CCN(C(=O)c3ccno3)CC2)C1 | 6.31%
10 | CCOc1ccc(S(=O)(=O)N(C)Cc2cnn(CC)c2)cc1 | 11.6%
11 | Cc1cc2nc(CN(C)c3ccc(Cl)cc3)cc(=O)n2o1 | -13%
12 | Cc1nn(C)c2cn(C(C)C(=O)NCc3ccccn3)nc12 (stereo unspecified) | 11.1%
13 | CCC(=O)N1CCCC(C(=O)c2cnn(-c3ccc(F)cc3)c2N)C1 (stereo unspecified) | 4.57%
14 | COc1cccc([C@H]2CN(C(=O)c3ccccc3)[C@@H]3CCCN[C@H]23)c1 | -25.9%
15 | CCCn1nccc1-c1cc(C2CCN(S(C)(=O)=O)CC2)ccn1 | -6.94%
16 | CCS(=O)(=O)N1CCCC(Cc2cnccn2)C1 (stereo unspecified) | -10.3%
17 | CS(=O)(=O)N1Cc2ccccc2CC2(CCN(Cc3ccccc3)C2)C1 (stereo unspecified) | 7.38%
18 | CN(C)CCNc1ncccc1CNC(=O)Nc1cc(F)cc(F)c1 | 2.62%
19 | CCC(C)(CC(=O)OC)NCc1cc(C)on1 (stereo unspecified) | -1.88%
20 | CCc1ccc(O)c(C(=O)N2CCN(CC(=O)N(CC)CC)CC2)c1 | 4.49%
21 | CCC(CC)NC(=O)c1cccnc1-n1cccn1 | -13.9%
22 | CN(C)c1ccc(CNC2(c3ccc(F)cc3)CCOCC2)cc1F | 0.937%
23 | O=C(Nc1cccnc1)NC1CCN(c2ccccc2OC(F)F)C1 (stereo unspecified) | 12.1%

Row | SMILES | cytotoxicity at 10 µM
24 | N#Cc1ccc(CN2CCCN(CCCn3cncn3)CC2)cc1 | -2.89%
25 | CCn1cc(NC(=O)C2CCN(Cc3nc(C)c(C)s3)CC2)cn1 | 6.37%
26 | Cc1cnn(CC2CCCN2c2ncnc3sccc23)c1 (stereo unspecified) | 44.4%
27 | CCC(C)C(=O)Nc1ccc2oc(=O)n(CCN(C)C)c2c1 (stereo unspecified) | -14.8%
28 | CC(CNC(=O)c1ccc(F)cc1I)N1CCCC1 (stereo unspecified) | 1.28%
29 | O=C(CC1CN(Cc2ccccc2)CCO1)NCCN1CCOCC1 (stereo unspecified) | 6.67%
30 | Cc1cc(Cl)cc(C)c1CNC1CCN(CC(=O)N(C)C)CC1 | -1.51%
31 | CC(=O)N1Cc2ccccc2CC1C(=O)Nc1cc(C)ccn1 (stereo unspecified) | -4.5%
32 | N#Cc1cccnc1NCc1ccc(S(=O)(=O)NCC2CCCO2)cc1 (stereo unspecified) | 5.98%
33 | Cc1cc(N)nc(SC2CCN(c3ccccc3F)C2=O)n1 (stereo unspecified) | -9.51%
34 | O=C(NC1(c2nccs2)CCCC1)c1[nH]nc(C2CC2)c1Cl | -24.6%
35 | Cc1nc(CNC(=O)NC2CCN(c3cccc(Cl)c3)C2)no1 (stereo unspecified) | 0.636%
36 | CC(C)(C)OC(=O)N1CCCN1C(=O)c1cccc2cc[nH]c12 | 2.84%
37 | Cc1cc(CN(CCCO)c2ccccc2)on1 | -4.91%
38 | Cc1cc(C(=O)NS(=O)(=O)Cc2ccon2)c(C)n1C(C)C | -2.17%
39 | Cc1cc(C)c(CNc2nc3ccccc3cc2CO)c(=O)[nH]1 | 6.37%
40 | COCC(C)NS(=O)(=O)c1ccc(Br)cn1 (stereo unspecified) | -6.74%
41 | CS(=O)(=O)Cc1nc(CN2CCc3ccccc3CC2)cs1 | -7.73%
42 | CCOC1CCC2(CCN(C(=O)c3csnn3)CC2)c2ccccc21 (stereo unspecified) | -1.58%
43 | CC(=O)N1CCC(n2ccc(-c3cnc(NCC(C)C)nc3)n2)CC1 | -9.13%
44 | CSCC(=O)N(C)Cc1noc(-c2ccccc2)n1 | -4.34%
45 | c1cn(-c2ccc(N3CCC(NC4CC4)CC3)cc2)cn1 | 5.16%
46 | c1ccc(-c2nnc(N3CCCC4(CCOC4)C3)s2)cc1 (stereo unspecified) | -2.37%

Row | SMILES | cytotoxicity at 10 µM
47 | CNS(=O)(=O)c1ccc(CN2CCCN(Cc3ccncc3)CC2)cc1 | 7.06%
48 | Cc1nc(CN(C)Cc2nc(-c3sccc3C)oc2C)no1 | -0.205%
49 | O=C1Nc2ccccc2NC12CCN(Cc1nnc(C3CC3)o1)CC2 | -7.03%
50 | O=C1CC2(CCN(C(=O)c3cccc(Cl)c3)CC2)CN1 | -3.02%
51 | CCN(CC)C(=O)[C@@H]1C[C@H](N)CN1c1nnc(-c2ccccc2)s1 | -51.7%
52 | O=C(NCc1ccc2[nH]c(=O)[nH]c2c1)c1ccc(CN2CCCC2)o1 | -0.987%
53 | CC(C)N(CCO)C(=O)C1CCC(=O)N(CCc2cccc(F)c2)C1 (stereo unspecified) | -6.95%
54 | c1ccc(NCCn2cc(C3CCCNC3)nn2)cc1 (stereo unspecified) | 5.44%
55 | Cc1ncc2c(c1CNC(=O)C1(C)CCCO1)CCNC2 (stereo unspecified) | -45.6%
56 | OCc1ccc(CN(CCCn2ccnc2)Cc2cccnc2)o1 | -6.75%
57 | CC(O)c1cn(CC2CCN(C(=O)c3cccc(N(C)C)c3)CC2)nn1 (stereo unspecified) | -0.412%
58 | CCCn1ccnc1CN1CCCC1c1ccccn1 (stereo unspecified) | -7.25%
59 | Cc1ccc(C(=O)N2CC(c3cccnc3)C2)cc1N1CCNC1=O | -4.57%
60 | CC1=NN(CC(=O)N2CC[C@@H]3[C@@H](CCC(=O)N3CC(C)C)C2)CC1 | 0.88%
61 | CSCCCNc1ncnc2cccc(F)c12 | 0.721%
62 | COc1ccccc1C1CNC(=O)c2nc(-c3nccn3C)[nH]c2C1 (stereo unspecified) | 4.2%
63 | Cc1cnc(C)c(-c2cccc(-c3ccn(CCN4CCCC4)n3)c2)n1 | -10.5%
64 | CCCN1CCC(CC(=O)N(C)CC(=O)c2ccc(O)cc2)CC1 | 1.73%
65 | O=C(C1CCC1)N1CCC(C2CCN(Cc3ccc(Cl)cc3)C2)CC1 (stereo unspecified) | -10.5%
66 | Cn1ccnc1CN1CCN(CC2CC2)[C@@H]2CS(=O)(=O)C[C@@H]21 | 1.02%
67 | Nc1ccc(CC2COc3ccccc3C2)cn1 (stereo unspecified) | 0.541%
68 | CCOc1ccc(C(=O)CCC(=O)NCc2csc(N)n2)cc1C | 7.34%
69 | CC(C)CN1CC2(CCN(C(=O)c3nc4ncccn4n3)CC2)CC1=O | 0.345%

Row | SMILES | cytotoxicity at 10 µM
70 | CCC[C@H]1CN(c2nccc(OC)n2)C[C@@H]1NS(=O)(=O)N(C)C | -140%
71 | Cc1ccccc1N1CCN(C(=O)CC(C)C)CC1 | -1.26%
72 | NC(=O)C1CCN(C(=O)c2cc(S(=O)(=O)N3CCCCC3)cs2)CC1 | -45.1%
73 | CN(C)C(=O)c1ccc(C2CCCN2C(=O)CCC2=NNC(=O)CC2)s1 (stereo unspecified) | 9.19%
74 | CCn1nc(C)c(CCN2CC3(CCOC3)CCC2=O)c1C (stereo unspecified) | -118%
75 | CCNc1ncc(C(=O)NCCc2csc(-c3ncccn3)n2)cn1 | 19.9%
76 | CC1CN(C)CCN1C(=O)c1ccn(-c2ccc(F)cc2)n1 (stereo unspecified) | -5.3%
77 | CN(C)C(=O)C1CCN(Cc2csc(C(C)(C)C)n2)CC1 | -23%
78 | CC(Cn1cccn1)NCc1ccc(OCc2ccncc2)cc1 (stereo unspecified) | -29.9%
79 | CC(C)Oc1ccccc1NC(=O)N1CCC(n2cncn2)CC1 | -3.67%
80 | Cc1cc(NC(=O)CN2CCOC(Cn3nc(C)cc3C)C2)n(C)n1 (stereo unspecified) | -7.91%
81 | CC(NC(=O)NCCNc1ncccn1)c1cccs1 (stereo unspecified) | -0.447%
82 | NC(=O)c1cc(C2CCCN(C(=O)CCc3ccsc3)C2)n[nH]1 (stereo unspecified) | -5.79%
83 | CC(C)CNC(=O)CN1C=Nc2ccccc2S1(=O)=O | -2.09%
84 | CC(C)c1nc(C2CCCN(C(=O)CCn3ccnc3)C2)no1 (stereo unspecified) | -10.8%
85 | CC(C(=O)Nc1ccc(N2CCCC2)nc1)n1cncn1 (stereo unspecified) | -6.19%
86 | Cc1ccccc1-c1noc(CN2CCn3c(nnc3C3CC3)C2)n1 | -7.64%
87 | CN(Cc1ccccc1)CC(O)Cn1cnc2ccsc2c1=O (stereo unspecified) | -2.89%
88 | O=C(Nc1cnn(CCN2CCOCC2)c1)c1ccccc1O | -3.38%
89 | Cc1cc(NC(=O)CCN2CCCC2Cn2cncn2)no1 (stereo unspecified) | 4.26%
90 | CC(=O)N1CCN(C(=O)c2cnn(-c3ccccc3Cl)c2)CC1 | -8.72%
91 | Cc1cnn(CC2CCN(CC(O)COc3ccc(F)cc3)CC2)c1 (stereo unspecified) | -10.9%
92 | Cc1c(C)n(CC(O)CN2CCOCC2)c2c(Cl)cccc12 (stereo unspecified) | 0.829%

Row | SMILES | cytotoxicity at 10 µM
93 | COCC1CN(CC2CC2)Cc2nn(C)cc21 (stereo unspecified) | 0.281%
94 | Cn1cncc1C(=O)N1C[C@@H]2CCN(c3cnccn3)C[C@@H]2C1 | -96.6%
95 | Cc1cc(C(=O)N2CCCC3(COCCN(CCN(C)C)C3)C2)no1 (stereo unspecified) | 3.22%
96 | O=C(c1ccncc1F)N1Cc2nc(COCC3CC3)oc2C1 | -99.9%
97 | O=S(=O)(c1cccnc1)N1C[C@@H]2COC[C@]2(CN2CCOCC2)C1 | 5.86%
98 | Cn1cccc1C(=O)N1CC[C@H]2[C@H]1CCN2CC1CC1 | -3.86%
99 | CCCN1CCc2c(C(=O)N(C)Cc3ccccn3)nn(C)c2C1 | -1.92%
100 | Cc1ccc2c(c1)C1(CCNCC1)CC2NCCO (stereo unspecified) | -105%
101 | CCC(=O)Nc1ccc2c(c1)C1(CCOCC1)CN2CCOC | -99%
102 | COCC1c2c(cnn2C)CCN1C(=O)c1cscn1 (stereo unspecified) | -101%
103 | Cc1ccc(N2CC[C@@H]3[C@@H]2CCN3C(=O)Cc2ccsc2)nn1 | -93.9%
104 | COc1c(CNCc2ccc(C(=O)N(C)C)cc2)c(C)nn1C | 1.64%
105 | COc1cc(N2CCC3(CCN(Cc4csc(C)n4)C3)CC2)ncn1 | -118%
106 | Cc1ccc(C(=O)N2CCC3(CC2)CC(N2CCOCC2)C3)cc1 | 1.93%
107 | COc1ncccc1CNC1CCc2c(ccc(=O)n2CC2CC2)C1 (stereo unspecified) | -110%
108 | Cc1nc(COC[C@@H]2CC[C@H]3NCC[C@H]3O2)cs1 | -3.15%
109 | C1CC(N2C[C@@H]3COC[C@]3(COCC3CCOCC3)C2)C1 | -111%
110 | CCC=C(C)C(=O)NCc1ccnc(OC2CCOCC2)c1 | 5.48%
111 | C=c1ccoc1=C1NN=C(CNC2CCCN(c3cccnn3)C2)O1 (stereo unspecified) | -9.48%
